Assay results: ChEMBL document CHEMBL1141789, “Minutosides A and B, antifungal sulfated steroid xylosides from the patagonian starfish Anasterias minuta” (2005)
The source made the active and inactive calls. The calls are words filed in the database; no cut-off is given here.

Experiments:
[1] = system: Cladosporium cucumerinum; test: Antifungal activity against Cladosporium cucumerinum at 5 ug/spot after 2 to 3 days; type: functional
Outline: (§1)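 TLC bioautography. Geometric dilutions were made from freshly prepared stock solutions (1-10 mg mL^-1) in a suitable solvent and spotted onto TLC plates. The read-out was the diameter (mm) of clear inhibition zones against a dark grey background.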

[2] = system: Aspergillus flavus; test: Antifungal activity against Aspergillus flavus at 5 ug/spot after 2 to 3 days; type: functional; outline: as §1
[3] = system: Aspergillus flavus; test: Antifungal activity against Aspergillus flavus at 5 to 10 ug/spot after 2 to 3 days; type: functional
Outline: (§2)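 TLC bioautography: geometric dilutions made from freshly prepared stocks (1-10 mg mL^-1) in a suitable solvent, 10 µL spotted per TLC plate. Plates then sprayed with C. cucumerinum (DSM 62122) or A. flavus (BAFC 589) suspended in nutritive medium, incubated 2-3 days in a moist glass box. Read-out: diameter (mm) of clear inhibition zones against dark gray background; benomyl reference.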

[4] = system: Aspergillus flavus; test: Antifungal activity against Aspergillus flavus at 20 to 60 ug/spot after 2 to 3 days; type: functional; outline: as §2
[5] = system: Cladosporium cucumerinum; test: Antifungal activity against Cladosporium cucumerinum at 10 ug/spot after 2 to 3 days; type: functional, organism-based; outline: as §2
[6] = system: Cladosporium cucumerinum; test: Antifungal activity against Cladosporium cucumerinum at 20 to 60 ug/spot after 2 to 3 days; type: functional; outline: as §2
[7] = system: Cladosporium cucumerinum; test: Antifungal activity against Cladosporium cucumerinum at 10 to 60 ug/spot after 2 to 3 days; type: functional; outline: as §2

Compound | Activity [3] | inhibition zone (IZ) [4] [mm] | Activity [5] | Activity [7] | Activity [4] | Activity [6] | inhibition zone (IZ) [3] [mm] | inhibition zone (IZ) [7] [mm] | further results
CCCCNC(=O)n1c(NC(=O)OC)nc2ccccc21 [BENOMYL] |  |  |  |  |  |  |  |  | inhibition zone (IZ) [1]: 15 mm; inhibition zone (IZ) [2]: 14 mm
C[C@H](/C=C/[C@@H](C)[C@H]1C[C@@H](O)[C@@H]2[C@]1(C)CC[C@@H]1[C@@]3(C)CC[C@H](O[C@@H]4OC[C@@H](O)[C@H](O)[C@H]4O)C[C@@H]3[C@@H](O)C[C@]12O)[C@H](C)C(=O)NCCS(=O)(=O)[O-].[Na+] [MINUTOSIDE B] | inactive | 5 | inactive |  |  |  |  |  | inhibition zone (IZ) [6]: 3 mm
CC(C)[C@H](CC[C@@H](C)[C@H]1C[C@@H](O)[C@@H]2[C@]1(C)CC[C@@H]1[C@@]3(C)CC[C@H](O)C[C@@H]3[C@@H](O)C[C@]12O)O[C@@H]1OC[C@@H](O)[C@H](O)[C@H]1O | inactive |  | inactive | inactive | inactive | inactive |  |  | 
CC(C)[C@H](/C=C/[C@@H](C)[C@H]1C[C@@H](O)[C@@H]2[C@]1(C)CC[C@@H]1[C@@]3(C)CC[C@H](OS(=O)(=O)[O-])C[C@@H]3[C@@H](O)C[C@]12O)O[C@@H]1OC[C@@H](O)[C@H](O)[C@H]1O.[Na+] [MINUTOSIDE A] |  | 5 |  |  |  |  | 5 | 7 | 
CC(C)[C@H](/C=C/[C@@H](C)[C@H]1C[C@@H](O)[C@@H]2[C@]1(C)CC[C@@H]1[C@@]3(C)CC[C@H](O)C[C@@H]3[C@@H](O)C[C@]12O)O[C@@H]1OC[C@@H](O)[C@H](O)[C@H]1O | inactive |  | inactive | inactive | inactive | inactive |  |  | 
CC(C)[C@H](CC[C@@H](C)[C@H]1C[C@@H](O)[C@@H]2[C@]1(C)CC[C@@H]1[C@@]3(C)CC[C@H](OS(=O)(=O)O)C[C@@H]3[C@@H](O)C[C@]12O)O[C@@H]1OC[C@@H](O)[C@H](O)[C@H]1O [PYCNOPODIOSIDE B] |  | 5 |  |  |  |  | 5 | 7 | 
